Test results: ChEMBL document CHEMBL1165950, “Design and synthesis of new potent anticancer pyrazoles with high FLT3 kinase inhibitory selectivity” (Bioorg Med Chem, 2010)

Legend:
Type in all cases: functional
NCI-H322M [1] = assay: Cytotoxicity against human NCI-H322M cells assessed as cell growth at 100 nM after 48 hrs by sulforhodamine B assay; conditions: read-out: Activity
HCC 2998 = assay: Cytotoxicity against human HCC2998 cells assessed as cell growth at 10 uM; conditions: read-out: Activity
In short: (§1)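 Single-dose NCI-60 screen at 10 µM. Cells were grown in RPMI 1640 with 5% FBS and 2 mM L-glutamine, then treated for 48 h at 37 °C. Protein was measured by SRB staining with absorbance at 515 nm. Percentage growth was recorded, and inhibition percentage was calculated as 100 minus growth percentage.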

COLO 205 [2] = assay: Cytotoxicity against human COLO205 cells assessed as cell growth at 1 uM after 48 hrs by sulforhodamine B assay; conditions: COLO 205, 48 h, read-out: Activity
In short: (§2)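 NCI-60 five-dose screen. Cells were grown in RPMI 1640 with 5% FBS and 2 mM L-glutamine, plated at 5000–40,000 cells/well and preincubated for 24 h. Time-zero plates were TCA-fixed. DMSO-solubilized drug was added at five concentrations (10-fold or ½-log serial dilutions) for 48 h at 37 °C, 5% CO2. Cells were TCA-fixed, stained with 0.4% SRB and read at 515 nm. Percent growth used time-zero, control and test absorbances.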

LOX IMVI = assay: Cytotoxicity against human LOXIMVI cells assessed as cell growth at 0.001 uM after 48 hrs by sulforhodamine B assay; conditions: read-out: Activity
MDA-MB-435 = assay: Growth inhibition of human MDA-MB-435 cells after 48 hrs by sulforhodamine B assay; conditions: MDA-MB-435, 48 h; for CC50: read-out: LC50 (the source's name)
In short: (§3)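 NCI 60-cell screen, five-dose mode. Cells grown in RPMI 1640 with 5% FBS and 2 mM L-glutamine and plated at 5000-40,000 cells/well according to doubling time. After 24 h preincubation, a Tz plate was TCA-fixed. Five concentrations (10-fold or 1/2 log dilutions) were applied for 48 h at 37 °C. SRB staining read at 515 nm. IC50 taken from [(Ti-Tz)/(C-Tz)]×100 = 50.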

NCI-H460 = assay: Cytotoxicity against human NCI-H460 cells assessed as cell growth at 100 nM after 48 hrs by sulforhodamine B assay; conditions: NCI-H460, 48 h, read-out: Activity
K562 [3] = assay: Cytotoxicity against human K562 cells assessed as cell growth at 100 nM after 48 hrs by sulforhodamine B assay; conditions: K562, 48 h, read-out: Activity
NCI-H322M [4] = assay: Growth inhibition of human NCI-H322M cells after 48 hrs by sulforhodamine B assay; conditions: for CC50: read-out: LC50 (the source's name); in short: as §3
K562 [5] = assay: Cytotoxicity against human K562 cells assessed as cell growth at 10 uM; conditions: read-out: Activity; in short: as §1
K562 [6] = assay: Cytotoxicity against human K562 cells assessed as cell growth at 0.001 uM after 48 hrs by sulforhodamine B assay; conditions: K562, 48 h, read-out: Activity
SN12C [7] = assay: Cytotoxicity against human SN12C cells assessed as cell growth at 1 uM after 48 hrs by sulforhodamine B assay; conditions: read-out: Activity
UO-31 = assay: Growth inhibition of human UO31 cells after 48 hrs by sulforhodamine B assay; conditions: UO-31, 48 h; for CC50: read-out: LC50 (the source's name); in short: as §3
SW-620 = assay: Cytotoxicity against human SW620 cells assessed as cell growth at 0.001 uM after 48 hrs by sulforhodamine B assay; conditions: SW-620, 48 h, read-out: Activity
HCT-116 = assay: Cytotoxicity against human HCT116 cells assessed as cell growth at 10 uM after 48 hrs by sulforhodamine B assay; conditions: HCT-116, 48 h, read-out: Activity
HCT-15 = assay: Cytotoxicity against human HCT15 cells assessed as cell growth at 100 nM after 48 hrs by sulforhodamine B assay; conditions: HCT-15, 48 h, read-out: Activity
UACC-62 = assay: Cytotoxicity against human UACC62 cells assessed as cell growth at 1 uM after 48 hrs by sulforhodamine B assay; conditions: UACC-62, 48 h, read-out: Activity
UACC-257 [8] = assay: Cytotoxicity against human UACC257 cells assessed as cell growth at 10 uM; conditions: read-out: Activity
In short: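 NCI-60 screen: cells grown in RPMI 1640 with 5% FBS and 2 mM L-glutamine, plated at 5000–40,000 cells/well according to doubling time, and preincubated 24 h at 37 °C, 5% CO2. The single 10 µM dose (DMSO stock) was added, then incubated 48 h. Cells were TCA-fixed and stained with 0.4% SRB, read at 515 nm, and growth % calculated against time-zero and control plates.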

NCI-H23 = assay: Cytotoxicity against human NCI-H23 cells assessed as cell growth at 1 uM after 48 hrs by sulforhodamine B assay; conditions: NCI-H23, 48 h, read-out: Activity
UACC-257 [9] = assay: Cytotoxicity against human UACC257 cells assessed as cell growth at 0.001 uM after 48 hrs by sulforhodamine B assay; conditions: UACC-257, 48 h, read-out: Activity
OVCAR-4 = assay: Cytotoxicity against human OVCAR4 cells assessed as cell growth at 10 uM after 48 hrs by sulforhodamine B assay; conditions: OVCAR-4, 48 h, read-out: Activity
COLO 205 [10] = assay: Growth inhibition of human COLO205 cells after 48 hrs by sulforhodamine B assay; conditions: COLO 205, 48 h; for CC50: read-out: LC50 (the source's name)
In short: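 NCI five-dose SRB assay in RPMI 1640 with 5% FBS and 2 mM L-glutamine. Cells were preincubated 24 h, then exposed 48 h at 37 °C to five concentrations (10-fold or half-log serial dilutions from DMSO stocks). TCA fixation, SRB staining, and absorbance at 515 nm followed. IC50 was taken where [(Ti−Tz)/(C−Tz)]×100 = 50, with Tz as time-zero cell density.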

MOLT-4 = assay: Cytotoxicity against human MOLT4 cells assessed as cell growth at 1 uM after 48 hrs by sulforhodamine B assay; conditions: MOLT-4, 48 h, read-out: Activity
NCI/ADR-RES [11] = assay: Cytotoxicity against human NCI/ADR-RES cells assessed as cell growth at 100 nM after 48 hrs by sulforhodamine B assay; conditions: read-out: Activity
ACHN = assay: Cytotoxicity against human ACHN cells assessed as cell growth at 1 uM after 48 hrs by sulforhodamine B assay; conditions: read-out: Activity; in short: as §2
SN12C [12] = assay: Cytotoxicity against human SN12C cells assessed as cell growth at 0.001 uM after 48 hrs by sulforhodamine B assay; conditions: read-out: Activity
NCI/ADR-RES [13] = assay: Cytotoxicity against human NCI/ADR-RES cells assessed as cell growth at 0.001 uM after 48 hrs by sulforhodamine B assay; conditions: read-out: Activity
COLO 205 [14] = assay: Cytotoxicity against human COLO205 cells assessed as cell growth at 0.01 uM after 48 hrs by sulforhodamine B assay; conditions: COLO 205, 48 h, read-out: Activity; in short: as §2
NCI/ADR-RES [15] = assay: Growth inhibition of human NCI/ADR-RES cells after 48 hrs by sulforhodamine B assay; conditions: for CC50: read-out: LC50 (the source's name); in short: as §3

| SMILES | growth at 0.1 µM (NCI-H322M [1]) [%] | growth at 10 µM (HCC 2998) [%] | growth at 1 µM (COLO 205 [2]) [%] | growth at 0.001 µM (LOX IMVI) [%] | GI50 (MDA-MB-435) [nM] | TGI (MDA-MB-435) [µM] | CC50 (MDA-MB-435) [µM] | growth at 0.1 µM (NCI-H460) [%] | growth at 0.1 µM (K562 [3]) [%] | TGI (NCI-H322M [4]) [µM] | CC50 (NCI-H322M [4]) [µM] | growth at 10 µM (K562 [5]) [%] | growth at 0.001 µM (K562 [6]) [%] | growth at 1 µM (SN12C [7]) [%] | GI50 (UO-31) [nM] | TGI (UO-31) [µM] | CC50 (UO-31) [µM] | growth at 0.001 µM (SW-620) [%] | growth at 10 µM (HCT-116) [%] | growth at 0.1 µM (HCT-15) [%] | also measured |
| --- | --- | --- | --- | --- | --- | --- | --- | --- | --- | --- | --- | --- | --- | --- | --- | --- | --- | --- | --- | --- | --- |
| Cc1cc(O)cc(-c2nn(CC#N)cc2-c2ccnc(-c3ccc(Oc4ccccc4)cc3)c2)c1 | 95 | 28.2 | -94 | 100 | 2320 | 6.84 | 60.6 | 99 | 46 | 19.2 | 48.6 | 15 | 63 | -57 | 2180 | 6.54 | 31.7 | 93 | -97 | 91 | GI50 (NCI-H322M [4]): 5.68 µM; growth at 1 µM (UACC-62): 33%; growth at 10 µM (UACC-257 [8]): 71.7%; growth at 1 µM (NCI-H23): -64%; growth at 0.001 µM (UACC-257 [9]): 95%; growth at 10 µM (OVCAR-4): -83%; GI50 (COLO 205 [10]): 1800 nM; TGI (COLO 205 [10]): 3.26 µM; CC50 (COLO 205 [10]): 5.9 µM; growth at 1 µM (MOLT-4): -16%; growth at 0.1 µM (NCI/ADR-RES [11]): 95%; growth at 1 µM (ACHN): -4%; growth at 0.001 µM (SN12C [12]): 94%; growth at 0.001 µM (NCI/ADR-RES [13]): 105%; growth at 0.01 µM (COLO 205 [14]): 99%; GI50 (NCI/ADR-RES [15]): 2060 nM; TGI (NCI/ADR-RES [15]): 4.56 µM; CC50 (NCI/ADR-RES [15]): 15.8 µM |
| Cc1cc(O)cc(-c2nn(CC#N)cc2-c2ccnc(-c3ccc(N(C)C)cc3)c2)c1 | 93 | 53.5 | -59 | 103 | 1010 | 3.21 | > 100 | 90 | 80 | 59.8 | > 100 | 19.5 | 100 | 26 | 3230 | 32.5 | > 100 | 99 | -81 | 90 | GI50 (NCI-H322M [4]): 6.08 µM; growth at 1 µM (UACC-62): 10%; growth at 10 µM (UACC-257 [8]): 54.1%; growth at 1 µM (NCI-H23): 24%; growth at 0.001 µM (UACC-257 [9]): 96%; growth at 10 µM (OVCAR-4): 9%; GI50 (COLO 205 [10]): 1950 nM; TGI (COLO 205 [10]): 4.13 µM; CC50 (COLO 205 [10]): 87.8 µM; growth at 1 µM (MOLT-4): 11%; growth at 0.1 µM (NCI/ADR-RES [11]): 91%; growth at 1 µM (ACHN): 18%; growth at 0.001 µM (SN12C [12]): 97%; growth at 0.001 µM (NCI/ADR-RES [13]): 97%; growth at 0.01 µM (COLO 205 [14]): 95%; GI50 (NCI/ADR-RES [15]): 2540 nM; TGI (NCI/ADR-RES [15]): 7.93 µM; CC50 (NCI/ADR-RES [15]): > 100 µM |
| COc1cc(C)cc(-c2nn(CC#N)cc2-c2ccnc(-c3ccc(N(C)C)cc3)c2)c1 | 49 | -46.5 | -74 | 98 | 235 | 0.613 | > 100 | 8 | 10 | > 1 | > 100 | 9.86 | 66 | 8 | 619 | 98.7 | > 100 | 98 | -44 | 15 | growth at 1 µM (UACC-62): 12%; growth at 10 µM (UACC-257 [8]): 68.2%; growth at 1 µM (NCI-H23): 15%; growth at 0.001 µM (UACC-257 [9]): 90%; growth at 10 µM (OVCAR-4): 15%; GI50 (COLO 205 [10]): 320 nM; TGI (COLO 205 [10]): 7.69 µM; CC50 (COLO 205 [10]): 3.91 µM; growth at 1 µM (MOLT-4): 13%; growth at 0.1 µM (NCI/ADR-RES [11]): -22%; growth at 1 µM (ACHN): 2%; growth at 0.001 µM (SN12C [12]): 100%; growth at 0.001 µM (NCI/ADR-RES [13]): 96%; growth at 0.01 µM (COLO 205 [14]): 116%; GI50 (NCI/ADR-RES [15]): 253 nM; TGI (NCI/ADR-RES [15]): 0.655 µM; CC50 (NCI/ADR-RES [15]): > 100 µM |
